Consider 2 compounds from ChEMBL document CHEMBL4007417, “Target Elucidation by Cocrystal Structures of NADH-Ubiquinone Oxidoreductase of Plasmodium falciparum (PfNDH2) with Small Molecule To Eliminate Drug-Resistant Malaria” (J Med Chem, 2017).

Activity calls are given as the source filed them. The rule behind the calls is not given here.

The subject of assay [1] is Plasmodium yoelii. Nature of the assay: Antimalarial activity against Plasmodium yoelii YM infected in BALB/c mouse assessed as time duration for parasite cure at 10 mg/kg, sc administered BID for 4 days starting at 96 hrs post infection, 8 hrs apart by Giemsa-staining based microscopic analysis. It counts as functional. The procedure, abridged:
(§1)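 P. yoelii-infected mice, n=3 per group. Subcutaneous injection twice daily, 8 h apart, for 4 days starting at 96 h post infection. Growth inhibition read from blood smears at 24 h post treatment. Cure time taken as the minimum period to cure all mice in the group. DMSO controls included.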

Assay [2] deals with Plasmodium yoelii. Nature of the assay: Antimalarial activity against Plasmodium yoelii YM infected in BALB/c mouse assessed as parasite growth inhibition at 10 mg/kg, sc administered BID for 4 days starting at 96 hrs post infection, 8 hrs apart by Giemsa-staining based microscopic analysis. It counts as functional. Conditions: read-out: GI. The gist of the method:
as §1

Assay [3] deals with Plasmodium yoelii. Nature of the assay: Antimalarial activity against Plasmodium yoelii YM infected in BALB/c mouse assessed as parasite growth inhibition at 30 mg/kg, sc administered BID for 4 days starting at 96 hrs post infection, 8 hrs apart by Giemsa-staining based microscopic analysis. Type of assay: functional. As to conditions: read-out: GI. The procedure, abridged: as §1

Assay [4] concerns Plasmodium yoelii. Nature of the assay: Antimalarial activity against Plasmodium yoelii YM infected in BALB/c mouse assessed as mouse survival at 30 mg/kg, sc administered BID for 4 days starting at 96 hrs post infection, 8 hrs apart by Giemsa-staining based microscopic analysis. Type of assay: functional. The procedure, abridged: (§2)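 Mice inoculated with 1×106 P. yoelii parasites. Subcutaneous dosing for 4 days starting 96 h post infection, given once daily or twice daily 8 h apart. Parasitemia followed on Giemsa-stained blood smears. Survival recorded at 40 days post infection; groups of n=3. DMSO-only mice served as untreated controls.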

Assay [5] has as its system Plasmodium yoelii. Nature of the assay: Antimalarial activity against Plasmodium yoelii YM infected in BALB/c mouse assessed as time duration for parasite cure at 30 mg/kg, sc administered BID for 4 days starting at 96 hrs post infection, 8 hrs apart by Giemsa-staining based microscopic analysis. Type of assay: functional. The gist of the method:
as §1

Assay [6] concerns Plasmodium yoelii. Nature of the assay: Antimalarial activity against Plasmodium yoelii YM infected in BALB/c mouse assessed as time duration for parasite cure at 90 mg/kg, sc administered BID for 4 days starting at 96 hrs post infection, 8 hrs apart by Giemsa-staining based microscopic analysis. Type of assay: functional. The procedure, abridged: as §1
The test system of assay [7] is Plasmodium yoelii. Nature of the assay: Antimalarial activity against Plasmodium yoelii YM infected in BALB/c mouse assessed as time duration for parasite cure at 5 mg/kg, sc administered QD for 4 days starting at 2 hrs post infection by Giemsa-staining based microscopic analysis. Type of assay: functional. The procedure, abridged:
(§3)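 P. yoelii-infected mice, n=3 per group. Subcutaneous injection once daily for 4 days starting at 2 h post infection. Growth inhibition determined at 24 h post treatment by blood-smear microscopy. Cure time taken as the minimum period to cure all mice in the group.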

Assay [8] relates to Plasmodium yoelii. Nature of the assay: Antimalarial activity against Plasmodium yoelii YM infected in BALB/c mouse assessed as parasite growth inhibition at 90 mg/kg, sc administered BID for 4 days starting at 96 hrs post infection, 8 hrs apart by Giemsa-staining based microscopic analysis. It counts as functional. As to conditions: read-out: GI. The gist of the method:
as §1

Assay [9] relates to Plasmodium yoelii. Nature of the assay: Antimalarial activity against Plasmodium yoelii YM infected in BALB/c mouse assessed as mouse survival at 5 mg/kg, sc administered QD for 4 days starting at 2 hrs post infection by Giemsa-staining based microscopic analysis. Type of assay: functional. The procedure, abridged: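 Mice inoculated with 1×106 P. yoelii parasites, then dosed subcutaneously once daily for 4 days starting 2 h post infection. Parasitemia followed by microscopy of blood smears. Survival scored at 40 days post infection in groups of n=3 mice. DMSO-only controls.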

Assay [10] has as its system Plasmodium yoelii. Nature of the assay: Antimalarial activity against Plasmodium yoelii YM infected in BALB/c mouse assessed as parasite growth inhibition at 5 mg/kg, sc administered QD for 4 days starting at 2 hrs post infection by Giemsa-staining based microscopic analysis. Conditions: read-out: GI. It counts as functional. The gist of the method: as §3
The subject of assay [11] is Plasmodium yoelii. Nature of the assay: Antimalarial activity against Plasmodium yoelii YM infected in BALB/c mouse assessed as time duration for parasite cure at 10 mg/kg, sc administered QD for 4 days starting at 96 hrs post infection by Giemsa-staining based microscopic analysis. It counts as functional. The gist of the method: (§4)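 P. yoelii-infected mice, n=3 per group. Subcutaneous injection once daily for 4 days starting at 96 h post infection. Parasitemia followed on blood-smear microscopy, with inhibition measured at 24 h post treatment. Cure time taken as the minimum period to cure all mice; survival recorded at 40 days. DMSO controls included.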

Assay [12] concerns Plasmodium yoelii. Nature of the assay: Antimalarial activity against Plasmodium yoelii YM infected in BALB/c mouse assessed as parasite growth inhibition at 10 mg/kg, sc administered QD for 4 days starting at 96 hrs post infection by Giemsa-staining based microscopic analysis. Conditions: read-out: GI. It counts as functional. The gist of the method: as §4
The subject of assay [13] is Plasmodium yoelii. Nature of the assay: Antimalarial activity against Plasmodium yoelii YM infected in BALB/c mouse assessed as mouse survival at 10 mg/kg, sc administered QD for 4 days starting at 96 hrs post infection by Giemsa-staining based microscopic analysis. Type of assay: functional. The procedure, abridged: as §2
Assay [14] relates to Plasmodium yoelii. Nature of the assay: Antimalarial activity against Plasmodium yoelii YM infected in BALB/c mouse assessed as mouse survival at 10 mg/kg, sc administered BID for 4 days starting at 96 hrs post infection, 8 hrs apart by Giemsa-staining based microscopic analysis. It counts as functional. The procedure, abridged: as §2
Assay [15] concerns Plasmodium yoelii. Nature of the assay: Antimalarial activity against Plasmodium yoelii YM infected in BALB/c mouse assessed as mouse survival at 90 mg/kg, sc administered BID for 4 days starting at 96 hrs post infection, 8 hrs apart by Giemsa-staining based microscopic analysis. It counts as functional. The procedure, abridged: as §2
Assay [16] concerns Plasmodium yoelii. Nature of the assay: Antimalarial activity against Plasmodium yoelii YM infected in BALB/c mouse assessed as parasite cure level at 10 to 90 mg/kg, ip administered on days 1 post infection by Giemsa-stained microscopic analysis. It counts as functional, organism-based. The gist of the method: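 Mice (groups of three) inoculated with 1×10^6 P. yoelii parasites. Single intraperitoneal dose of 10, 30 or 90 mg/kg given 24 h after inoculation. DMSO-only untreated group included. Outcome followed by blood-smear microscopy for cure, with survival scored at 40 days post infection.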

The test system of assay [17] is Plasmodium falciparum. Nature of the assay: Antimalarial activity against […] asexual blood stage Plasmodium falciparum 3D7 after 72 hrs by SYBR green-based fluorometric analysis. Type of assay: functional. Conditions: 3D7, 72 h. The procedure, abridged:
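Mid-ring-stage cultures (~6-10 h post-invasion) at 1% parasitemia and 2% hematocrit, in triplicate. Twofold serial dilutions from a top concentration of 100 nM. Incubated 72 h at 37 °C under 5% CO2/5% O2/90% N2. Lysis buffer containing 5×SYBR Green I added, 20 min in the dark, fluorescence read at ex 485/em 538 nm. EC50 derived.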

`CCc1nc(N)nc(N)c1-c1ccc(Cl)cc1` [PYRIMETHAMINE]: the Time in [1] was 4 days; in [5], 4 days; in [6], 4 days; in [7] it was 30 days; in assay [11] it was 17 days. Moreover, the inhibition in vivo at 10 mg/kg amounted to 100% in assay [2] and 98.4% in [12]. Besides, the inhibition in vivo at 30 mg/kg in assay [3] was 100%. For the same compound, the survival at 30 mg/kg in assay [4] worked out at 100%. Further, in assay [8], the inhibition in vivo at 90 mg/kg is 100%. Moreover, the survival at 5 mg/kg in assay [9] was found to be 100%. Further, the inhibition in vivo at 5 mg/kg in [10] stood at 100%. The survival at 10 mg/kg in [13] and in assay [14] was 100% each time. The survival at 90 mg/kg in assay [15] is 100%. Also, the outcome in assay [16] was Active.

Broadly, the EC50 is the midpoint of the concentration-response curve. Lower therefore signals greater potency. On to `C[C@H]1[C@@H](O)O[C@@H]2O[C@@]3(C)CC[C@H]4[C@H](C)CC[C@@H]1[C@@]24OO3` [ARTENIMOL], for which the results for the Time in assay [1], in assay [5] and in [6] were 15 days, 4 days and 4 days, respectively. The inhibition in vivo at 10 mg/kg in assay [2] came out at 100%. The inhibition in vivo at 30 mg/kg in assay [3] came to 100%. Also, the survival at 30 mg/kg in assay [4] came to 100%. Also, the inhibition in vivo at 90 mg/kg in [8] is 100%. Also, the survival at 10 mg/kg in assay [14] was found to be 100%. The survival at 90 mg/kg in [15] was determined as 100%. Also, the EC50 in [17] is 4.32 nM. In addition, the result in assay [16] was Active.
